From the array DNA melting data of Ke et al. (doi:10.1101/2024.01.08.574731) come the findings set out here.

Data set [1] in a line: folding enthalpy; higher = less favourable; fluorescence melt of hairpins on a sequencing array, two-state fit. Conditions: sodium 0.088 M. In short, it runs like this: (§1)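 Cy3 fluorescence of library hairpins on a sequenced MiSeq flow cell, with annealed Cy3 and quencher oligos, was imaged in 50 mM Na-HEPES pH 8.0, 25 mM NaCl in 2.5 °C steps up to 60 °C. Signals were normalised to pre-quench Cy3 and to control variants. Melting temperature and folding enthalpy came from bootstrapped two-state fits, inverse-variance combined over four replicates. Fitted temperatures were raised by 9.35 °C to match UV melts.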

Data set [2] in a line: melting temperature; fluorescence melt of hairpins on a sequencing array, two-state fit, raised by 9.35 °C to match UV melts. Conditions: sodium 0.088 M. In short, it runs like this: as §1

For the sequence GGCGTTGGAAACAGCGCC ((((.((....)).)))), the folding enthalpy in data set [1] is -52.1 kcal/mol. For the same sequence, the Tm in data set [2] worked out at 60.9 °C.
The matching figures for GGCGTTTCGAAAGAAGCC (((..(((....)))))): -23.8 kcal/mol and 42.5 °C.
GGCTAAGAAATTAGCC ((((((....)))))): in data set [1], the folding enthalpy was -27 kcal/mol. The Tm in data set [2] stood at 53.8 °C.
As for GGCTACCGAAAGGTGGCC (((.(((....))).))), in data set [1], the folding enthalpy is -35.5 kcal/mol. Besides, in data set [2], the Tm was found to be 68.8 °C.
For GGCTACGAAAGTAAAGCC ((((((....)))..))), the folding enthalpy in data set [1] is -32.5 kcal/mol. For the same sequence, the Tm in data set [2] was 50.5 °C.
Turning to GGCTACGAAAGTAGGGCC ((((((....)))..))), the folding enthalpy in data set [1] is -15.7 kcal/mol. Also, the Tm in data set [2] was 47.1 °C.
Consider GGCTACGAAAGTATGCC ((((((....))).))), for which, in data set [1], the folding enthalpy was -37.8 kcal/mol. Besides, the Tm in data set [2] amounted to 54.6 °C.
The matching figures for GGCTAGGGAAACCCAGCC ((((.((....)).)))): -39.4 kcal/mol and 52.1 °C.
For GGCTATCCGAAAGGAGCC (((..(((....)))))), in data set [1], the folding enthalpy was -27.3 kcal/mol. In addition, the Tm in data set [2] was 47.1 °C.
For the sequence GGCTATCGAAAGATCGCC (((.(((....))).))), in data set [1], the folding enthalpy is -30.8 kcal/mol. Moreover, the Tm in data set [2] worked out at 50.6 °C.
For GGCTATGCGAAAGCAGCC (((..(((....)))))), the folding enthalpy in data set [1] is -27.3 kcal/mol. Moreover, the Tm in data set [2] worked out at 55.6 °C.
Regarding GGCTCAGCGAAAGCTGCC (((..(((....)))))), the folding enthalpy in data set [1] was -12.3 kcal/mol. Moreover, the Tm in data set [2] was found to be 44.2 °C.
The matching figures for GGCTCCACGAAAGTGGCC (((..(((....)))))): -11.8 kcal/mol and 37.6 °C.
Turning to GGCTCCGAAAGGAAGCC ((((((....))).))), the folding enthalpy in data set [1] was -37.7 kcal/mol. In addition, the Tm in data set [2] was determined as 64.1 °C.
On to GGCTCCGAAAGGATGCC ((((((....))).))), for which, in data set [1], the folding enthalpy is -31 kcal/mol. Besides, the Tm in data set [2] was 62.6 °C.
The matching figures for GGCTCGACGAAAGTCGCC (((..(((....)))))): -8 kcal/mol and 35.1 °C.
As for GGCTCGGGAAACCGGGCC (((.(((....))).))), the folding enthalpy in data set [1] was -38.4 kcal/mol. Moreover, the Tm in data set [2] stood at 66 °C.
For GGCTCGGGAAACCGGGTC (.(.(((....))).).), the folding enthalpy in data set [1] is -28.2 kcal/mol. Besides, the Tm in data set [2] came out at 46.9 °C.
With GGCTCTCGAAAGAGTGCC (((.(((....))).))), in data set [1], the folding enthalpy is -49.1 kcal/mol. In addition, in data set [2], the Tm amounted to 58.1 °C.
For GGCTCTGAAAAGAGCC ((((((....)))))), in data set [1], the folding enthalpy is -38.3 kcal/mol. The Tm in data set [2] was determined as 68.9 °C.
Regarding GGCTCTGGAAACAGGGCC (((.(((....))).))), the folding enthalpy in data set [1] was -27.7 kcal/mol. Moreover, the Tm in data set [2] was 58.1 °C.
Take GGCTGAGGAAACTCAGTC (.(((((....))))).): in data set [1], the folding enthalpy was -41.6 kcal/mol. In addition, in data set [2], the Tm turned out to be 51.3 °C.
In the case of GGCTGAGGAAACTCGGCC (((.(((....))).))), the folding enthalpy in data set [1] was -46.7 kcal/mol. In addition, the Tm in data set [2] turned out to be 58.3 °C.
With GGCTGAGGAAACTTAGCC ((((.((....)).)))), in data set [1], the folding enthalpy is -36.3 kcal/mol. In addition, the Tm in data set [2] came to 50.2 °C.
Turning to GGCTGAGGAAACTTGGCC (((..((....))..))), the folding enthalpy in data set [1] was -30.8 kcal/mol. Besides, the Tm in data set [2] came to 43.8 °C.
Take GGCTGCGAAAGCACAGCC ((((((....)))..))): the folding enthalpy in data set [1] was -25.6 kcal/mol. For the same sequence, the Tm in data set [2] came out at 57.8 °C.
GGCTGCGAAAGCACGGCC ((((((....)))..))): the folding enthalpy in data set [1] is -23.4 kcal/mol. Also, the Tm in data set [2] came out at 53.5 °C.
On the same counts, the results for GGCTGCGAAAGCACTGCC ((((((....)))..))) are -20.5 kcal/mol and 50.9 °C.
On the same counts, the results for GGCTGCGAAAGCAGGGCC ((((((....)))..))) are -13 kcal/mol and 53.1 °C.
On the same counts, the results for GGCTGCGAAAGCATCGCC ((((((....)))..))) are -21.8 kcal/mol and 48.5 °C.
On to GGCTGGACGAAAGTCGCC (((..(((....)))))), for which the folding enthalpy in data set [1] is -20.2 kcal/mol. Further, the Tm in data set [2] turned out to be 52.5 °C.
On the same counts, the results for GGCTGGGGAAACCCGGCC (((.(((....))).))) are -39.7 kcal/mol and 66.6 °C.
In the case of GGCTGGGGAAACTCGGCC (((.(.(....).).))), the folding enthalpy in data set [1] is -36.5 kcal/mol. In addition, the Tm in data set [2] worked out at 49.4 °C.
With GGCTTACCGAAAGGTGCC (((..(((....)))))), in data set [1], the folding enthalpy was -23.1 kcal/mol. Moreover, the Tm in data set [2] was 50.2 °C.
With GGCTTAGGAAACTAAACC ((.((((....)))).)), the folding enthalpy in data set [1] was -15.7 kcal/mol. For the same sequence, the Tm in data set [2] turned out to be 31.8 °C.
As for GGCTTAGGAAACTAAGTC (.(((((....))))).), in data set [1], the folding enthalpy was -32.5 kcal/mol. Moreover, in data set [2], the Tm came to 44.4 °C.
